# Shown are actives, neighbours in structure and some others; about 4.5% of the full set was active somewhere.
# UPR CHOP act = apoptotic UPR (CHOP) activation. hit rate 0.34% among 330,000. CHO-CHOP luciferase reporter, luminescence; percent of tunicamycin response over DMSO baseline. AID 449763. activation, % at 10 µM;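 active means at 10 µM dose, activation of 40% or more, normalized to positive control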
#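 System: CHO CHOP reporter cells. Amount: 500 cells per well. Buffer or medium: F12 medium, 10% FBS. Compound dosing: one dose, 10 µM in 0.5% DMSO. Incubation: 6 h compound exposure at 37 °C after overnight seeding. Technique: Steady-Glo luciferase luminescence. Benchmarks: tunicamycin and DMSO controls.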
# XBP1 UPR activ = activators of adaptive arm of unfolded protein response (XBP1); CHO-XBP1 luciferase reporter, IRE1-XBP1 UPR activation, luminescence; percent of tunicamycin response, DMSO as zero; hit rate 0.33% among 330,000; activation, % at 20 µM;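 active means versus positive control, 20 µM dose yields 30% or more activation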
#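 assay system = CHO-XBP1 luciferase reporter cells | amount = 1000 cells/well | buffer or medium = F12 plus 10% FBS | compound dosing = single point, 20 µM final compound, 1% DMSO | incubation = 16-18 h cell attachment at 37 °C, then 6 h compound exposure | detection = Steady-Glo luminescence read | controls = tunicamycin 10 µg/mL and vehicle-only wells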
# CHOP inh = blocks CHOP induction under ER stress; CHO-K1 CHOP-promoter luciferase, tunicamycin-induced, 15-18 h; inhibition, % at 10 µM; hit rate 3.8% among 220,000; AID 2732;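 active means compounds that reduced the stress-induced luciferase reporter signal by more than about 70% of percent inhibition, limit read from the data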
# M18AAP inhibitor = blocks P. falciparum M18 aspartyl aminopeptidase | hit rate 1.2% among 290,000 | recombinant PfM18AAP, H-Glu-NHMec fluorogenic cleavage | inhibition, % at 7.35 µM;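 active means inhibition above the campaign mean inhibition over all tested compounds plus 3 SD, cut at about 28% in these data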
# HCV NS3 hel inh = HCV NS3 helicase inhibition. AID 1800. inhibition, % at 10.9 µM. NS3 helicase DNA unwinding, Cy5 molecular beacon fluorescence. hit rate 0.56% among 290,000;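 active means inhibition above the mean of all tested compounds plus 3 SD, set per campaign, cut at about 35% in these data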
#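 Measured by: Cy5 fluorescence, 0 and 60 min reads / Assay system: NS3 helicase fragment of HCV / Control set: low DMSO, high thioflavine S at 110 µM / Times: 1 h reaction at 25 °C, ATP-initiated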
# p97 inhibitor = inhibitors of human p97 ATPase | P55072 | recombinant p97 ATPase, Kinase-Glo ATP luminescence, 3 h | inhibition, % at 8 µM | hit rate 0.42% among 220,000; in the data active means inhibition above about 15%
# Target sequence (P55072 whole entry, looked up): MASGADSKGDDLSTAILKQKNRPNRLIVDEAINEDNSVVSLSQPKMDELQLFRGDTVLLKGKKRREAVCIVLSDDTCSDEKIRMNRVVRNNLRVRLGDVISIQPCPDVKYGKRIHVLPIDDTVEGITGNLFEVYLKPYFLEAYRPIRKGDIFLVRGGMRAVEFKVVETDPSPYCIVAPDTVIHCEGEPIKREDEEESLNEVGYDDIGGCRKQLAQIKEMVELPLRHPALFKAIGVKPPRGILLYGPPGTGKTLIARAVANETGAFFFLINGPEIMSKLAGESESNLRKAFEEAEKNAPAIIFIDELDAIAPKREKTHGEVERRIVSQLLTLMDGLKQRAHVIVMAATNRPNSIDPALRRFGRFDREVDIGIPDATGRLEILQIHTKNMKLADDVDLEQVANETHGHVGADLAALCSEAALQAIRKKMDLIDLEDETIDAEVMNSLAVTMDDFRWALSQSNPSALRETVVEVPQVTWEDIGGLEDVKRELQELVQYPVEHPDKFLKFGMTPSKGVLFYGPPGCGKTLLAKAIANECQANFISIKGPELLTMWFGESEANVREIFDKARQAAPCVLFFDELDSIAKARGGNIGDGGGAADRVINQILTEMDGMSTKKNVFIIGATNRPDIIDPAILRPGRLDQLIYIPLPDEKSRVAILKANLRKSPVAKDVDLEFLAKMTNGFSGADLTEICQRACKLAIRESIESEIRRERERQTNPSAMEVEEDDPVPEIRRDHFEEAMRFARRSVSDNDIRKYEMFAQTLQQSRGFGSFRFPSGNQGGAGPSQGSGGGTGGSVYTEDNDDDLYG
# Hits are given with their value; – = inactive; · = no result given.
SMILES,UPR CHOP act,XBP1 UPR activ,CHOP inh,M18AAP inhibitor,HCV NS3 hel inh,p97 inhibitor
CC(C)N(CC(O)COc1ccc(CC(N)=O)cc1)CC(O)COc1ccc(CC(N)=O)cc1 (stereo unspecified),–,–,·,–,–,·
CCN(CC(=O)Nc1ccc(NC(C)=O)cc1)C(=O)c1ccccc1CCc1ccccc1,–,–,·,·,·,·
O=C(CSc1nnc(-c2cc3ccccc3cc2O)n1Cc1ccco1)c1ccc(F)cc1,–,–,85,–,–,–
O=C(COC(=O)C1CCN(c2ccc(C(F)(F)F)cn2)CC1)Nc1ncc(Cl)cc1Cl,–,–,·,·,·,·
O=C(COC(=O)c1ccncc1)Nc1cccc2ccccc12,–,–,·,·,·,·
COc1ccc(S(=O)(=O)n2cnc3cc(C)c(C)cc32)cc1C,–,–,70,–,–,–
CCOc1ccc(-n2c(N)c(-c3nc4ccccc4n3C)c3nc4ccccc4nc32)cc1,–,–,93,–,–,–
CCc1ccccc1NC(=S)N1CCN(c2cccc(OC)c2)CC1,–,–,·,–,–,·
CCN1C(=O)/C(=C\c2cccn2-c2ccc([N+](=O)[O-])cc2)N(CC)C1=S,–,–,74,–,–,–
Cn1c(C(C#N)C(=O)Cc2cccc3ccccc23)nc2ccccc21 (stereo unspecified),–,–,75,–,–,–
CCN(CC)S(=O)(=O)c1ccc(C)c(N=C=S)c1,–,–,–,–,–,–
NNc1ccc(Cl)nn1,–,–,–,28.6,–,–
COc1cc([C@@H]2c3cc4c(cc3[C@H](O)C3COC(=O)[C@@H]32)OCO4)cc(OC)c1OC (stereo partly specified),·,·,–,·,·,·
COC(=O)C1=C(CSc2nc3ccccc3o2)NC(=O)NC1c1cc(C)ccc1C (stereo unspecified),–,–,80.1,–,–,–
c1ccc(Cn2nnc3c(NCCN4CCOCC4)ncnc32)cc1,–,–,–,–,–,–
Cc1ccccc1N(CC(=O)N/N=C/c1ccc(Cl)cc1)C(=O)c1ccccc1,–,–,72.5,–,–,–
O=C1COc2ccc(C(=O)CSc3nnnn3-c3ccccc3)cc2N1,–,–,–,–,–,–
COc1ccc(CC(=O)N[C@@H]2c3ccccc3CC[C@H]2OCc2ccccc2)cc1,–,–,·,·,·,·
COc1ccc(/C=C2\SC(=S)N(CC(=O)OCC(=O)Nc3ccc(C)cc3Cl)C2=O)cc1,–,–,–,–,–,–
CC(=O)c1cccc(NS(=O)(=O)c2ccc(-c3cc(C)no3)s2)c1,–,–,·,–,–,·
C=CCNC(=O)CN(c1ccc(F)c(Cl)c1)S(C)(=O)=O,–,–,79,–,–,–
COc1ccc(/C(C)=N/NC(=S)Nc2cc(C)ccc2C)cc1,–,–,–,–,–,–
COc1ccc(C2CC(O)(c3ccccc3)Oc3cc(OC)cc(OC)c32)cc1 (stereo unspecified),–,–,85,·,·,·
O=S(Cc1ccc(Br)cc1)Cc1nnc(SCc2ccc(Cl)cc2)n1-c1ccccc1 (stereo unspecified),–,–,85.0,–,–,–
COc1ccc(N2CCN(C(=O)Cc3ccc(OC)c(OC)c3)CC2)cc1,–,–,·,–,–,·
SMILES,UPR CHOP act,XBP1 UPR activ,CHOP inh,M18AAP inhibitor,HCV NS3 hel inh,p97 inhibitor
COc1cccc(C(=O)Nc2nc(-c3ccc(S(=O)(=O)N4CCOCC4)cc3)cs2)c1,–,–,83.6,–,–,–
O=c1c2ccccc2sn1-c1nccs1,·,·,94,–,–,–
CCCCCc1cc(=O)oc2c(C(CCN3CCCC(C)C3)c3ccc4c(c3)OCO4)c(OC)cc(OC)c12 (stereo unspecified),–,–,77,·,·,·
O=C(NCc1cccc(Cl)c1)c1ccc(S(=O)(=O)Nc2cccc(C(F)(F)F)c2)cc1,–,–,90,–,–,–
O=C1C2C3C=CC(C4CC34)C2C(=O)N1/N=C/c1ccc(-c2ccc(F)cc2[N+](=O)[O-])o1 (stereo unspecified),–,–,–,–,–,–
CCCc1nc2sc3ccccc3c(=O)c2c(=O)n1Cc1ccc(OC)cc1,–,–,–,–,–,–
CCN1CCN(C(c2cccs2)C(C)NS(=O)(=O)c2ccc(F)cc2)CC1 (stereo unspecified),–,–,73,–,–,–
CCN=C1SC(CC(=O)Nc2ccc(C(F)(F)F)cc2)C(=O)N1CC (stereo unspecified),–,–,82,–,–,–
Cc1cc(C(=O)NNc2ccc(F)cc2F)no1,–,–,–,–,–,–
COCCn1c(=NC(=O)c2cc(Cl)sc2Cl)sc2cc(S(N)(=O)=O)ccc21,–,–,81,–,–,–
COc1ccc(-c2nn3c(-c4ccc(F)cc4)nnc3s2)cc1,–,–,83,–,–,–
COc1cc(/C=N/NC(=O)c2ccncc2)ccc1OC(C)=O,–,–,·,–,–,·

# Screens deposited in PubChem BioAssay by several laboratories.
